Results taken from ChEMBL document CHEMBL4049394, “Desing and synthesis of potent anti-Trypanosoma cruzi agents new thiazoles derivatives which induce apoptotic parasite death” (Eur J Med Chem, 2017).

Legend:
Trypanosoma cruzi [1] = experiment: Induction of apoptosis in bloodstream trypomastigote stage of Trypanosoma cruzi Y infected in monkey LLC-MK2 cells assessed as late apoptotic cells at 1.2 uM measured after 24 hrs by Annexin-V-FITC/propidium iodide staining based flow cytometric method (reference value: 0.27%); assay type: functional
Trypanosoma cruzi [2] = experiment: Induction of apoptosis in bloodstream trypomastigote stage of Trypanosoma cruzi Y infected in monkey LLC-MK2 cells assessed as viable cells at 2.4 uM measured after 24 hrs by Annexin-V-FITC/propidium iodide staining based flow cytometric method (reference value: 99.4%); assay type: functional
Trypanosoma cruzi [3] = experiment: Induction of apoptosis in bloodstream trypomastigote stage of Trypanosoma cruzi Y infected in monkey LLC-MK2 cells assessed as late apoptotic cells at 2.4 uM measured after 24 hrs by Annexin-V-FITC/propidium iodide staining based flow cytometric method (reference value: 0.27%); assay type: functional
Trypanosoma cruzi [4] = experiment: Potency index, ratio of benznidazole CC50 to compound CC50 for bloodstream trypomastigote stage of Trypanosoma cruzi Y infected in monkey LLC-MK2 cells; assay type: functional
[5] = Cytotoxicity against mouse J774A.1 cells after 24 to 72 hrs by MTT assay; assay type: cell-based, J774.A1; conditions: read-out: MNCC
How it was run: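 J774A.1 macrophages in DMEM with 10% heat-inactivated FBS at 37 °C, 5% CO2. Seeded at 1×10^5 cells/well, 24 h preincubation, then compounds at 1–100 µg/mL for 72 h (table footnote: viability at 24 h). MTT 2 h, formazan dissolved in DMSO, absorbance read at 570 nm. Highest non-cytotoxic concentration reported.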

Trypanosoma cruzi [6] = experiment: Antitrypanosomal activity against bloodstream trypomastigote stage of Trypanosoma cruzi Y infected in monkey LLC-MK2 cells measured after 24 hrs by neubauer chamber method; assay type: functional; conditions: LLC-MK2, in Primates
How it was run: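 Y strain trypomastigotes taken from LLC-MK2 culture supernatant and held in RPMI-1640 with 10% FBS. Seeded at 4×10^5 cells/well and treated in triplicate for 24 h at 37 °C, 5% CO2. Motile parasites counted in a Neubauer chamber against untreated wells. IC50 by nonlinear regression from at least seven concentrations. Experiment repeated; SD < 10% of mean required.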

Trypanosoma cruzi [7] = experiment: Induction of apoptosis in bloodstream trypomastigote stage of Trypanosoma cruzi Y infected in monkey LLC-MK2 cells assessed as necrotic cells at 1.2 uM measured after 24 hrs by Annexin-V-FITC/propidium iodide staining based flow cytometric method (reference value: 0.014%); assay type: functional
Trypanosoma cruzi [8] = experiment: Induction of apoptosis in bloodstream trypomastigote stage of Trypanosoma cruzi Y infected in monkey LLC-MK2 cells assessed as early apoptotic cells at 2.4 uM measured after 24 hrs by Annexin-V-FITC/propidium iodide staining based flow cytometric method (reference value: 0.31%); assay type: functional
[9] = Selectivity index, ratio of highest non-cytotoxic concentration for mouse J774A.1 cells to CC50 for bloodstream trypomastigote stage of Trypanosoma cruzi Y infected in monkey LLC-MK2 cells; assay type: toxicity, cell-based; conditions: read-out: Selectivity Index
How it was run: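 Selectivity index is the highest non-cytotoxic concentration in J774A.1 macrophages divided by the 50% value against Y strain trypomastigotes measured after 24 h.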

Trypanosoma cruzi [10] = experiment: Potency index, ratio of benznidazole CC50 to compound CC50 for Trypanosoma cruzi Dm28c epimastigotes; assay type: functional
Trypanosoma cruzi [11] = experiment: Induction of apoptosis in bloodstream trypomastigote stage of Trypanosoma cruzi Y infected in monkey LLC-MK2 cells assessed as viable cells at 1.2 uM measured after 24 hrs by Annexin-V-FITC/propidium iodide staining based flow cytometric method (reference value: 99.4%); assay type: functional
Trypanosoma cruzi [12] = experiment: Induction of apoptosis in bloodstream trypomastigote stage of Trypanosoma cruzi Y infected in monkey LLC-MK2 cells assessed as necrotic cells at 2.4 uM measured after 24 hrs by Annexin-V-FITC/propidium iodide staining based flow cytometric method (reference value: 0.014%); assay type: functional
Trypanosoma cruzi [13] = experiment: Antitrypanosomal activity against Trypanosoma cruzi Dm28c epimastigotes measured after 4 to 5 days by neubauer chamber method; assay type: functional
How it was run: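 Dm28c epimastigotes in LIT with 10% FBS, 1% hemin and gentamycin at 27 °C. Seeded at 10^6 cells/well and treated in triplicate for 4 days (table footnote: 5 days). Parasites counted in a Neubauer chamber against untreated wells as 100%. IC50 by nonlinear regression from at least five concentrations. Experiment repeated; only values with SD < 10% of mean kept.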

[14] = molecular target: Cruzipain (Trypanosoma cruzi) (UniProt P25779); experiment: Inhibition of Trypanosoma cruzi cruzain at 50 uM using Z-phe-Arg-aminomethylcoumarin as substrate pretreated for 10 mins measured for 5 mins by fluorometric method relative to control
How it was run: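 Cruzain at 0.5 nM in 0.1 M sodium acetate pH 5.5 with 0.1 mM β-mercaptoethanol and 0.01% Triton X-100. Compound screened at 50 µM after a 10-min preincubation with enzyme, then 2.5 µM Z-FR-AMC added. AMC fluorescence (ex 340/em 440 nm) followed for 5 min. Activity taken from initial rates relative to a DMSO control. Two independent experiments, each in triplicate.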

Trypanosoma cruzi [15] = experiment: Induction of apoptosis in bloodstream trypomastigote stage of Trypanosoma cruzi Y infected in monkey LLC-MK2 cells assessed as early apoptotic cells at 1.2 uM measured after 24 hrs by Annexin-V-FITC/propidium iodide staining based flow cytometric method (reference value: 0.31%); assay type: functional
Trypanosoma cruzi [16] = experiment: Induction of apoptosis in bloodstream trypomastigote stage of Trypanosoma cruzi Y infected in monkey LLC-MK2 cells assessed as late apoptotic cells at 2.5 uM measured after 24 hrs by Annexin-V-FITC/propidium iodide staining based flow cytometric method (reference value: 0.27%); assay type: functional
Trypanosoma cruzi [17] = experiment: Induction of apoptosis in bloodstream trypomastigote stage of Trypanosoma cruzi Y infected in monkey LLC-MK2 cells assessed as early apoptotic cells at 2.5 uM measured after 24 hrs by Annexin-V-FITC/propidium iodide staining based flow cytometric method (reference value: 0.31%); assay type: functional
Trypanosoma cruzi [18] = experiment: Induction of apoptosis in bloodstream trypomastigote stage of Trypanosoma cruzi Y infected in monkey LLC-MK2 cells assessed as early apoptotic cells at 5 uM measured after 24 hrs by Annexin-V-FITC/propidium iodide staining based flow cytometric method (reference value: 0.31%); assay type: functional
Trypanosoma cruzi [19] = experiment: Induction of apoptosis in bloodstream trypomastigote stage of Trypanosoma cruzi Y infected in monkey LLC-MK2 cells assessed as late apoptotic cells at 5 uM measured after 24 hrs by Annexin-V-FITC/propidium iodide staining based flow cytometric method (reference value: 0.27%); assay type: functional
Trypanosoma cruzi [20] = experiment: Induction of apoptosis in bloodstream trypomastigote stage of Trypanosoma cruzi Y infected in monkey LLC-MK2 cells assessed as necrotic cells at 5 uM measured after 24 hrs by Annexin-V-FITC/propidium iodide staining based flow cytometric method (reference value: 0.014%); assay type: functional
Trypanosoma cruzi [21] = experiment: Induction of apoptosis in bloodstream trypomastigote stage of Trypanosoma cruzi Y infected in monkey LLC-MK2 cells assessed as necrotic cells at 2.5 uM measured after 24 hrs by Annexin-V-FITC/propidium iodide staining based flow cytometric method (reference value: 0.014%); assay type: functional

Cruzipain (Trypanosoma cruzi), sequence (P25779 123-467 limits assumed): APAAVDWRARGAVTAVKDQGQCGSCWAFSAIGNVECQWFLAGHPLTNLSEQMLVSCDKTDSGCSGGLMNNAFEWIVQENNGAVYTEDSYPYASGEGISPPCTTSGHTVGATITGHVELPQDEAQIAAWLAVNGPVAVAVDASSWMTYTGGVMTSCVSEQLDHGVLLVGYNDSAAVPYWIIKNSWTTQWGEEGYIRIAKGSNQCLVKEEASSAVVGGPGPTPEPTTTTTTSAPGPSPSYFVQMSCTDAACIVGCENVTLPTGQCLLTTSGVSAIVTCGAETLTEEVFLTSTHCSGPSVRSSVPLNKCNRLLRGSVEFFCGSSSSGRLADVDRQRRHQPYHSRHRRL

Q: With `COc1ccc(-c2cs/c(=N\N=C(/C)c3ccccn3)n2-c2ccccc2)cc1` as the compound, how does the Activity (Trypanosoma cruzi [1]) read?
A: 3.61 - 4.8%

Q: And the Activity (Trypanosoma cruzi [2])?
A: 55.2%

Q: And the Activity (Trypanosoma cruzi [3])?
A: 3.67 - 4.5%

Q: And the Ratio (Trypanosoma cruzi [4])?
A: 4 - 5

Q: What about the MNTC [5] of the same compound?
A: 477 µM

Q: What about the CC50 (Trypanosoma cruzi [6]) of the same compound?
A: 1.2 µM

Q: What about the Activity (Trypanosoma cruzi [7]) of the same compound?
A: 2.99 - 3.53%

Q: And the Activity (Trypanosoma cruzi [8])?
A: 36.4 - 38.9%

Q: What about the selectivity ratio [9] of the same compound?
A: 397 to 398

Q: And the Ratio (Trypanosoma cruzi [10])?
A: 10

Q: What about the Activity (Trypanosoma cruzi [11]) of the same compound?
A: 53.8%

Q: What about the Activity (Trypanosoma cruzi [12]) of the same compound?
A: 2.3 - 3.48%

Q: And the CC50 (Trypanosoma cruzi [13])?
A: 5 µM

Q: And the inhibition [14]?
A: 48%

Q: And the Activity (Trypanosoma cruzi [15])?
A: 38.6 - 39.6%

Q: With `C/C(=N\NC(=S)Nc1ccccc1)c1ccccn1` as the compound, how does the Activity (Trypanosoma cruzi [16]) read?
A: 5.4%

Q: What about the MNTC [5] of the same compound?
A: 21 µM

Q: And the Activity (Trypanosoma cruzi [17])?
A: 36.8%

Q: And the CC50 (Trypanosoma cruzi [6])?
A: 2.5 µM

Q: What about the selectivity ratio [9] of the same compound?
A: 8.4

Q: What about the Activity (Trypanosoma cruzi [18]) of the same compound?
A: 36%

Q: What about the Activity (Trypanosoma cruzi [19]) of the same compound?
A: 4.8%

Q: And the Activity (Trypanosoma cruzi [20])?
A: 3.55%

Q: What about the CC50 (Trypanosoma cruzi [13]) of the same compound?
A: 15.4 µM

Q: What about the Activity (Trypanosoma cruzi [21]) of the same compound?
A: 3.6%
